# Assay outcomes as filed in PubChem BioAssay.
# LMPTP inh – blocks human LMPTP phosphatase | recombinant LMPTP-A, OMFP fluorogenic substrate, fluorescence intensity | inhibition, % at 20 µM | 360,000 compounds, 0.22% hits | AID 651560;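 active = compounds that cut the enzyme signal by at least half of the control window in the single-dose screen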;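 also: plate controls were DMSO wells with enzyme plus substrate for no effect and substrate without enzyme for full effect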
# Target sequence (P24666 whole entry, looked up): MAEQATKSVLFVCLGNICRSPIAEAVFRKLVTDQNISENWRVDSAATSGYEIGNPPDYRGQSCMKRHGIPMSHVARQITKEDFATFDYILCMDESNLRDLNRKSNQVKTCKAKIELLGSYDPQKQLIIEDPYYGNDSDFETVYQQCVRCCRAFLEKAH
#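 Test system: LMPTP-A, protein tyrosine phosphatase of low molecular weight; Input: 0.625 nM enzyme; Incubation: 50 min dark incubation at room temperature; Signal: endpoint fluorescence intensity from OMFP dephosphorylation; Read-out basis: % inhibition versus control wells.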
# SUMO1 PPI mod – alters human SUMO1 binding to SIM partners; SUMO1 binding to a labelled peptide, TR-FRET, 1 h; 360,000 compounds, 0.33% hits; inhibition, % at 20 µM; P63165; AID 602429; in the data active = inhibition above about 37%
# Target sequence (P63165 whole entry, looked up): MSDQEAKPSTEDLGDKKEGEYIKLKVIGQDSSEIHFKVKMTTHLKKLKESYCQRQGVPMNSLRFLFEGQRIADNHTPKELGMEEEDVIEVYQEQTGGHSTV
# DNMT1 inh – blocks human DNA methyltransferase DNMT1. P26358. DNMT1 molecular beacon, Hinp1I cleavage, fluorescence. inhibition (reported as % activation of signal), % at 10 µM. 360,000 compounds, 0.83% hits; in the data active = inhibition above about 50%
# Scp1 inh – blocks human Scp-1 phosphatase activity. Q9GZU7. Recombinant Scp1, phosphopeptide, malachite green phosphate absorbance. inhibition, % at 20 µM. 340,000 compounds, 0.88% hits. AID 493091;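 active = inhibition above about 50% at 20 µM, limit read from the data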;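 also: plate controls were DMSO wells with enzyme for no effect and wells lacking enzyme for full effect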
# Target sequence (Q9GZU7 76-261 limits assumed): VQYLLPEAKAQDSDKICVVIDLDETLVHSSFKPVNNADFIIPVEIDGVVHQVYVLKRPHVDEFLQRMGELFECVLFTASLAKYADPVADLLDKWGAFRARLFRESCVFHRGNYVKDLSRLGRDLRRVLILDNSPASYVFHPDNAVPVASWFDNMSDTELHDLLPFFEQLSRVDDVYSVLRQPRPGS
#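 Test system: SCP-1 catalytic domain; Buffer or medium: Acidic Tris acetate buffer with magnesium and detergent; Also added: Phosphorylated 17-residue peptide substrate; Compound: single 20 µM dose, 1% DMSO; Schedule: enzyme reaction 45 min at room temperature, colour 5 min, stabilisation 30 min; Signal: Phosphate-binding colour reagent, absorbance read at 630 nm.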
# STEP inh – blocks human striatal-enriched tyrosine phosphatase; P54829; recombinant STEP, OMFP fluorogenic substrate, fluorescence; inhibition, % at 20 µM; 360,000 compounds, 0.25% hits;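 active = inhibition at 20 µM, scaled per plate between control wells, above about 37%, limit read from the data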;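 also: 0% = DMSO with enzyme and substrate and 100% = substrate only without enzyme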
#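 System: isolated STEP enzyme; schedule: 20 min enzyme reaction at room temperature, protected from light; medium: Bis-Tris buffer pH 6.0, 2.5 mM DTT, 0.005% Tween 20; signal: fluorescence, 480/540 nm; dosing: single compound dose of 20 µM, 1% DMSO final; also added: OMFP substrate, 25 µM final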
# Scp1 confirm – confirmation of human Scp-1 phosphatase inhibitors | shares compounds with Scp1 inh | recombinant SCP-1 catalytic domain, phosphate release, malachite green absorbance | inhibition, % at 20 µM | 2,500 compounds, 61% hits | AID 540281;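 also: plate controls were DMSO with enzyme for no effect and buffer wells lacking enzyme for full effect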
# MG interference – interferes with malachite green readout, flagging false Scp-1 hits; 2,500 tested, under 10 active; shares compounds with Scp1 inh; Colorimetric interference counterscreen, malachite green absorbance 630 nm; apparent inhibition (interference), % at 20 µM;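 also: compounds added after enzyme reaction finished so only phosphate colour detection is probed; plate controls were DMSO wells with completed Scp-1 reaction for no effect and substrate wells lacking enzyme for full effect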
# Scp1 DSF – binds human Scp-1, shifting its melting temperature; shares compounds with Scp1 inh; Recombinant SCP1, Sypro Orange thermal shift Tm; thermal shift relative to vanadate control, % at 40 µM; 1,500 compounds, 25% hits; AID 540329;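 active = substances whose mean melting-temperature shift, as a percentage of the reference inhibitor's shift, reaches about 5.3%, limit read from the data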;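 also: 0% = Tm of DMSO wells and 100% = Tm with sodium orthovanadate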
# Active calls of the source: *; nt = no result shown. Shown are actives, neighbours in structure and some others; about 1.7% of the full set was active somewhere.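 The calls were made as follows, unless noted: active = inhibition of at least 30% at 20 µM; inactive = the rest.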
SMILES,LMPTP inh,SUMO1 PPI mod,DNMT1 inh,Scp1 inh,STEP inh,Scp1 confirm,MG interference,Scp1 DSF
O=c1c(O[C@@H]2O[C@H](CO)C(O)C2O)c(-c2ccc(O)c(O)c2)oc2cc(O)cc(O)c12 (stereo partly drawn),-1,-5,14,-15,0,nt,nt,nt
CCc1cc(=O)oc2cc(C)c(CN3CCCC(C)C3)c(O)c12 (stereo not drawn),2,27,4,-13,0,nt,nt,nt
NC(=O)NC(=O)C(Nc1ccc(N2CCCCC2)cc1)c1ccccc1 (stereo not drawn),1,5,1,-8,2,nt,nt,nt
Cc1ccc(S(=O)(=O)N2CCN(C(=O)c3cccc(-n4cccc4)c3)CC2)cc1,6,11,32,86*,4,43*,-5,0
COc1ccccc1CN1CC(C(=O)N2CCOCC2)CCC1=O (stereo not drawn),0,3,0,-5,-1,nt,nt,nt
Cc1ccc(NC(=O)CN2C(=O)S/C(=C\c3cc(Cl)c(OCC(=O)O)c(Cl)c3)C2=O)cc1,85*,20,8,90*,98*,57*,-15,-4
Cc1cc(C(=O)O)ccc1-n1c(C)cc(C=C2C(=O)c3ccccc3C2=O)c1C,4,0,10,6,6,nt,nt,nt
CCOC(=O)c1ccc2[nH]c(C)c(C)c2c1,1,0,-1,0,-2,nt,nt,nt
O=C(COC(=O)c1ccc2ncsc2c1)Nc1cc([N+](=O)[O-])ccc1Cl,-1,3,3,0,-2,nt,nt,nt
C[N+]1(CC2COC3(CCCCC3)O2)CCCCC1 (stereo not drawn),1,-2,3,108*,-1,75*,-21,-16
CCOC(=O)c1sc(NC(=O)C2C3C=CC(C3)C2C(=O)O)nc1C (stereo not drawn),-1,-2,24,54*,22,42*,-11,-1
O=C(CSc1nnc(-c2ccncc2)n1-c1ccccc1)N1CCN(c2ccc(Cl)cc2)CC1,-2,1,0,98*,-1,5,-11,nt
NC(=O)Oc1cccc(OC(N)=O)c1,0,3,1,-4,-1,nt,nt,nt
COC(=O)c1cccc(NC(=O)Cc2coc3cc(OC)ccc23)c1,1,1,-4,-10,-3,nt,nt,nt
C[n+]1cccc(C(=O)NCC2CCCO2)c1 (stereo not drawn),-3,4,-3,60*,-1,-9,-18,nt
CC(=O)NC(CC(=O)OCC(=O)c1ccc(NC(=O)CC(C)C)cc1)c1ccccc1 (stereo not drawn),3,1,18,52*,8,60*,-8,-4
O=C(Nc1ccc(Cl)cc1)c1nc[nH]c1C(=O)NCCCCNC(=O)c1[nH]cnc1C(=O)Nc1ccc(Cl)cc1,1,18,28,-3,-6,nt,nt,nt
C=CCOc1ccc(Br)cc1/C=C1/SC(=Nc2ccc(C(=O)O)cc2)NC1=O,81*,11,14,86*,65*,75*,-13,5
C[C@H](CO)N1C[C@H](C)[C@@H](CN(C)Cc2ccc(Cl)c(Cl)c2)Oc2c(NS(=O)(=O)c3cn(C)cn3)cccc2C1=O,-2,4,-1,59*,0,-7,-17,nt
CCCCNC(=O)C[C@@H]1C[C@@]2(C(=O)OC)CCCCC=C2N(CCC2=CCCCC2)C1=O,0,5,nt,nt,nt,nt,nt,nt
COc1ccc(NC(=O)CSc2nnc(C)c3ccccc23)cc1,-1,-1,-1,0,-1,nt,nt,nt
CCOC(=O)C1(C)C(C(=O)OC)=C(c2ccc(OC)cc2)c2ccccc2N1C(=O)OC (stereo not drawn),0,-2,3,96*,-3,57*,-11,-9
O=C(O)Cn1cnc2c(=S)nc[nH]c21,0,3,1,-3,-2,nt,nt,nt
COc1ccccc1-n1c(SCC(=O)N2CCCCC2)nc2cccnc21,-1,-4,1,95*,-3,-21,-15,nt
Clc1cccc(Cc2c(-c3ccco3)nc3ccc(Cl)cn23)c1,1,6,45,nt,5,nt,nt,nt
